These results are taken from ChEMBL document CHEMBL4024792, “(N-Hydroxycarbonylbenylamino)quinolines as Selective Histone Deacetylase 6 Inhibitors Suppress Growth of Multiple Myeloma in Vitro and in Vivo” (J Med Chem, 2018).

The source made the active and inactive calls. The rule behind the calls is not given here.

One data set has as its target Histone deacetylase 2 (Homo sapiens, UniProt Q92769). As to the kind of experiment: Inhibition of full length recombinant human C-terminal GST-tagged HDAC2 expressed in baculovirus infected insect cells using RHK-K(Ac)-AMC as substrate after 60 mins by fluorescence assay.
Data set [1] concerns U-266. Kind of data set: Antiproliferative activity against human U266 cells after 48 hrs by SRB assay. The class given is functional. The note with it: U-266, 48 h. In short, it runs like this:
(§1)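 Cells were exposed to test compounds at the indicated concentrations for 48 h. They were then fixed with 10% trichloroacetic acid, stained 30 min with 0.4% SRB in 1% AcOH, and washed with 1% AcOH. Bound dye was solubilized in 10 mM Tris base and OD read at 510 nm. Lines cultured in RPMI 1640 with 20% FBS and penicillin/streptomycin, 37°C, 5% CO2.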

A further data set addresses Histone deacetylase 5 (Homo sapiens, UniProt Q9UQL6). As to the kind of experiment: Inhibition of recombinant human C-terminal His-tagged HDAC5 (656 to 1122 residues) expressed in insect cells using Boc-K(Ac)-AMC as substrate after 60 mins by fluorescence assay.
The subject of another data set is RPMI-8226. As to the kind of experiment: Cell cycle arrest in human RPMI8226 cells assessed as accumulation at G0/G1 phase at 5 uM after 24 hrs by propidium iodide staining based flow cytometry (reference value: 44.67%). It counts as functional. (Flow cytometry measures light scatter and fluorescence of single cells or particles in a stream.)
Data set [2] addresses T1, Polyamine deacetylase HDAC10 (Homo sapiens, UniProt Q969S8).
T1 sequence (Q969S8 whole entry): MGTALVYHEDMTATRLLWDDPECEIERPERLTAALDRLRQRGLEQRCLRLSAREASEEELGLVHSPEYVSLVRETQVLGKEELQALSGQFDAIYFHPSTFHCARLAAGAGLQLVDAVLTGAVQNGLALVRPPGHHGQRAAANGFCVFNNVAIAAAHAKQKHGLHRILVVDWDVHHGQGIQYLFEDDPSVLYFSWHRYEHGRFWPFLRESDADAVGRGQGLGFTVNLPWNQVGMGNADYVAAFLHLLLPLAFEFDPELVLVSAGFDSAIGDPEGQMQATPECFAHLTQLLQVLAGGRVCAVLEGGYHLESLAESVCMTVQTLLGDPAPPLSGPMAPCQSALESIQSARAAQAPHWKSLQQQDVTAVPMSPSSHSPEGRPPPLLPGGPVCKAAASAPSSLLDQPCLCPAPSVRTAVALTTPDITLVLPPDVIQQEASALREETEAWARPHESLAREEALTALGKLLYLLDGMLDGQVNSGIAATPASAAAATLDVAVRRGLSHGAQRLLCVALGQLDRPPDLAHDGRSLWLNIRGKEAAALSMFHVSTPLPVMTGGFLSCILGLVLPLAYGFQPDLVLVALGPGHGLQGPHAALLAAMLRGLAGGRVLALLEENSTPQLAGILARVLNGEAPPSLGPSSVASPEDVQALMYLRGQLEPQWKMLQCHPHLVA
Kind of data set: Inhibition of human HDAC10 using RHKKAc as substrate.

A further data set addresses Histone deacetylase 4 (Homo sapiens, UniProt P56524). As to the kind of experiment: Inhibition of recombinant human C-terminal His-tagged/N-terminal GST-tagged HDAC4 (627 to 1084 residues) expressed in insect cells using Boc-K(Ac)-AMC as substrate after 60 mins by fluorescence assay.
Data set [3] has as its system U-266. Kind of data set: Cell cycle arrest in human U266 cells assessed as accumulation at G2/M phase at 5 uM after 24 hrs by propidium iodide staining based flow cytometry (reference value: 35.13%). It counts as functional.
Data set [4] concerns U-266. As to the kind of experiment: Cell cycle arrest in human U266 cells assessed as accumulation at S phase at 5 uM after 24 hrs in presence of bortezomib by propidium iodide staining based flow cytometry (reference value: 14.05%). It counts as functional.
A short description of data set [5]: Antiproliferative activity against human HS5 cells after 48 hrs by SRB assay. The class given is cell-based. In short, it runs like this:
as §1

For data set [6], the target named is T2, NAD-dependent protein deacetylase sirtuin-1 (Homo sapiens, UniProt Q96EB6).
T2 sequence (Q96EB6 whole entry): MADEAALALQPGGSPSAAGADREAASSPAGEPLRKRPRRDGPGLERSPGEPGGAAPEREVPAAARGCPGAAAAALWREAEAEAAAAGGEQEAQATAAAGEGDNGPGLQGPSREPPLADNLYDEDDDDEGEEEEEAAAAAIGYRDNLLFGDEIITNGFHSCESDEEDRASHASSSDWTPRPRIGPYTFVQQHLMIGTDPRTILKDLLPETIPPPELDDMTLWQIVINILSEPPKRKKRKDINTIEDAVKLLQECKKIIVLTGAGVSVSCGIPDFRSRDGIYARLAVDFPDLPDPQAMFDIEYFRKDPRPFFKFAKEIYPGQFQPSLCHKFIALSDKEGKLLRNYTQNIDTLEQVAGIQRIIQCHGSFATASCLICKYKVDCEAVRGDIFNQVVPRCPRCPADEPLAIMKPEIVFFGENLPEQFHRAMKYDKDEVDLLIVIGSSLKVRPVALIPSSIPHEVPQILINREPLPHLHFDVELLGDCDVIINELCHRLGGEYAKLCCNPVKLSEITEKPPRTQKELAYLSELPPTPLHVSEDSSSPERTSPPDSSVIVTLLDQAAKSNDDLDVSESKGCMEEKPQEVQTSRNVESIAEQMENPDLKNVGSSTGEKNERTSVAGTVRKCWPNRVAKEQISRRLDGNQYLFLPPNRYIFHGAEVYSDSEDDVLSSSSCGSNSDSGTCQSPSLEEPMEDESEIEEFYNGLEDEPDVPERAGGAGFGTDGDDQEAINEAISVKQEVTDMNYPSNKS
Kind of data set: Inhibition of recombinant human N-terminal His-tagged SIRT1 (1 to 747 end residues) expressed in Escherichia coli using Ac-RHK-K(Ac)-AMC as substrate after 30 mins in presence of NAD+ by fluorescence assay.

A short description of data set [7]: Apparent permeability from basolateral to apical side in human Caco2 cells assessed as drug recovery at 10 uM after 2 hrs by LC-MS/MS analysis. The class given is ADME, cell-based. The following applies: Caco-2, read-out: Drug recovery. In short, it runs like this: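 Caco-2 cells seeded at 8.4 × 10^4 cells/cm2 on polycarbonate inserts for 21 days. For A→B, donor was apical (HBSS/MES pH 6.5, 10 µM compound) and receiver basolateral (HBSS/HEPES pH 7.4). For B→A, donor was basolateral (HBSS/HEPES pH 7.4, 10 µM) and receiver apical (HBSS/MES pH 6.5). Incubated at 37 °C for 2 h. Receiver sampled at 30, 60, 90 and 120 min, donor at 0 and 120 min.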
For orientation: Passage across Caco-2 layers is used to estimate intestinal permeability.

The target of data set [8] is Histone deacetylase 3/Nuclear receptor corepressor 2 (HDAC3/NCoR2) (Homo sapiens, UniProt O15379). Kind of data set: Inhibition of full length recombinant human C-terminal His-tagged HDAC3/N-terminal GST-tagged NCOR2 (395 to 489 residues) expressed in insect cells using RHK-K(Ac)-AMC as substrate after 60 mins by fluorescence assay.
The subject of the next data set is NCI-H929. As to the kind of experiment: Induction of apoptosis in human NCI-H929 cells at 5 uM after 24 hrs in presence of bortezomib by Annexin V/propidium iodide staining based flow cytometry. The class given is functional, cell-based.

Sequence of Histone deacetylase 5 (Q9UQL6 whole entry, the tested form may be a part): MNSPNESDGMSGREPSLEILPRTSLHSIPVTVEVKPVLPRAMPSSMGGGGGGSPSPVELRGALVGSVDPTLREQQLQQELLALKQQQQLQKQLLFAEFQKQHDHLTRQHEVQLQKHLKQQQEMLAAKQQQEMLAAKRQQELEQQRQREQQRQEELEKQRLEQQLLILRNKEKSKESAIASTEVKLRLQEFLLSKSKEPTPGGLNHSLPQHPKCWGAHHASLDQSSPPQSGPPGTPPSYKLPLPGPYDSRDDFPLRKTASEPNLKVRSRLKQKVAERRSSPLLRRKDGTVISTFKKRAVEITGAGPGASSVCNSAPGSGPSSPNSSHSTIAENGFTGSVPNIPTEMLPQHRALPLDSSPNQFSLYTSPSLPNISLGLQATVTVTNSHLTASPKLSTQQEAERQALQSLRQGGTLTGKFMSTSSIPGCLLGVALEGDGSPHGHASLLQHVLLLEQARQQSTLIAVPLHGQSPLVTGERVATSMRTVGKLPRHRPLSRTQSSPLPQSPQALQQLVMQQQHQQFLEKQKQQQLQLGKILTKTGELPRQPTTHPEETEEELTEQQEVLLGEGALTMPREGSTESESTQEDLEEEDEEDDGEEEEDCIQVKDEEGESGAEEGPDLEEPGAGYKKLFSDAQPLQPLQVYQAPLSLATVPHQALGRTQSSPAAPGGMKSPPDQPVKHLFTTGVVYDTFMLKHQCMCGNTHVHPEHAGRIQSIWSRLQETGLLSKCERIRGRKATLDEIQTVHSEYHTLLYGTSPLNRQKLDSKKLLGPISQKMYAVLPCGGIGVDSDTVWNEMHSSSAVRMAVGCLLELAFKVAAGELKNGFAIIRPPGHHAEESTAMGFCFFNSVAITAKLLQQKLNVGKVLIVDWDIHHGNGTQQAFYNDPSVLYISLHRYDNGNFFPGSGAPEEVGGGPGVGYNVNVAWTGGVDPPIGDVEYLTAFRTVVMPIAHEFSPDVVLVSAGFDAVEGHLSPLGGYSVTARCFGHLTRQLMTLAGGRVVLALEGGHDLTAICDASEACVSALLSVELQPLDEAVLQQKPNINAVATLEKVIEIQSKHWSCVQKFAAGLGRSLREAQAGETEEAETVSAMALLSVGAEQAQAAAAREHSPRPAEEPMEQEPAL
Sequence of Histone deacetylase 4 (P56524 whole entry, the tested form may be a part): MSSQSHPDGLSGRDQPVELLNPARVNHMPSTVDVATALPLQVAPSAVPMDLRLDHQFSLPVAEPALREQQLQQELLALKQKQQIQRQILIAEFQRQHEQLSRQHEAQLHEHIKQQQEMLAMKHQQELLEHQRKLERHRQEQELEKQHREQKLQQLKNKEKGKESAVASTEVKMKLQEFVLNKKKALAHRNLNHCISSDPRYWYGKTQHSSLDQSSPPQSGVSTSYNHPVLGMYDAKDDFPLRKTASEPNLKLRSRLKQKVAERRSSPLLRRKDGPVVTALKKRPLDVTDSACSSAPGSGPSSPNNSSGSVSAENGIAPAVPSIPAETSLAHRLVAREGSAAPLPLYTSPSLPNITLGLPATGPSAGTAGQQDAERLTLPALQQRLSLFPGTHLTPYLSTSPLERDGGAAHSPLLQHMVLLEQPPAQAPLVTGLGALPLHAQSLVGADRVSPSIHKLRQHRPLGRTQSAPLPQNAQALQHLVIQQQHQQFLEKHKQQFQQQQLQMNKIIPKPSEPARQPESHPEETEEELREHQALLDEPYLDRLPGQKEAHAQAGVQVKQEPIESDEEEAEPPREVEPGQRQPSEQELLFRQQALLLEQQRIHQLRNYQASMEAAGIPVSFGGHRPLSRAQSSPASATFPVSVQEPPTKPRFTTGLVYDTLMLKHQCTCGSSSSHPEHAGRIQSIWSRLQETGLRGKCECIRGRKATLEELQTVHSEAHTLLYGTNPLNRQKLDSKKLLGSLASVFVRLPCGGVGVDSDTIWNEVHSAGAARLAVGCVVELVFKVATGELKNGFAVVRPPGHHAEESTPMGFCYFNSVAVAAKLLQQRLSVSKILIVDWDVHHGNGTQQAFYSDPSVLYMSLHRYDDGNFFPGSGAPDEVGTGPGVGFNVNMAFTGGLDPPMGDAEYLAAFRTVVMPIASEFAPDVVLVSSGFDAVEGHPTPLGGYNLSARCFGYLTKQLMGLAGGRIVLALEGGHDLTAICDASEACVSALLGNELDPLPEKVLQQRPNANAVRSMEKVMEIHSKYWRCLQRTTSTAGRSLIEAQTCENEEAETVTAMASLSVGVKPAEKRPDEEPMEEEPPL
Sequence of Histone deacetylase 3/Nuclear receptor corepressor 2 (HDAC3/NCoR2) (O15379 whole entry, the tested form may be a part): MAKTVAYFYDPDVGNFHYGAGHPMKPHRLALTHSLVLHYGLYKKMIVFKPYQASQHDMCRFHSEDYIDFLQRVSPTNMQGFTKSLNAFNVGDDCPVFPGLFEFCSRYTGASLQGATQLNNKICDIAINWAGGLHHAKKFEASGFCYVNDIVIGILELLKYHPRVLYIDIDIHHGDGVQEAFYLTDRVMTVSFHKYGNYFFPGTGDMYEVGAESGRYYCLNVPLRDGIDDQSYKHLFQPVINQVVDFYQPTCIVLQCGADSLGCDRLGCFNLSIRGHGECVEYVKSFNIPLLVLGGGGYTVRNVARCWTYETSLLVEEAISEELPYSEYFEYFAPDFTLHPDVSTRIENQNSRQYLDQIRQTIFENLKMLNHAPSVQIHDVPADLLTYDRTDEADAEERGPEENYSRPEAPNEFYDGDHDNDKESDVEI
Sequence of Histone deacetylase 3/Nuclear receptor corepressor 2 (HDAC3/NCoR2) (Q9Y618 whole entry, further chain, the tested form may be a part): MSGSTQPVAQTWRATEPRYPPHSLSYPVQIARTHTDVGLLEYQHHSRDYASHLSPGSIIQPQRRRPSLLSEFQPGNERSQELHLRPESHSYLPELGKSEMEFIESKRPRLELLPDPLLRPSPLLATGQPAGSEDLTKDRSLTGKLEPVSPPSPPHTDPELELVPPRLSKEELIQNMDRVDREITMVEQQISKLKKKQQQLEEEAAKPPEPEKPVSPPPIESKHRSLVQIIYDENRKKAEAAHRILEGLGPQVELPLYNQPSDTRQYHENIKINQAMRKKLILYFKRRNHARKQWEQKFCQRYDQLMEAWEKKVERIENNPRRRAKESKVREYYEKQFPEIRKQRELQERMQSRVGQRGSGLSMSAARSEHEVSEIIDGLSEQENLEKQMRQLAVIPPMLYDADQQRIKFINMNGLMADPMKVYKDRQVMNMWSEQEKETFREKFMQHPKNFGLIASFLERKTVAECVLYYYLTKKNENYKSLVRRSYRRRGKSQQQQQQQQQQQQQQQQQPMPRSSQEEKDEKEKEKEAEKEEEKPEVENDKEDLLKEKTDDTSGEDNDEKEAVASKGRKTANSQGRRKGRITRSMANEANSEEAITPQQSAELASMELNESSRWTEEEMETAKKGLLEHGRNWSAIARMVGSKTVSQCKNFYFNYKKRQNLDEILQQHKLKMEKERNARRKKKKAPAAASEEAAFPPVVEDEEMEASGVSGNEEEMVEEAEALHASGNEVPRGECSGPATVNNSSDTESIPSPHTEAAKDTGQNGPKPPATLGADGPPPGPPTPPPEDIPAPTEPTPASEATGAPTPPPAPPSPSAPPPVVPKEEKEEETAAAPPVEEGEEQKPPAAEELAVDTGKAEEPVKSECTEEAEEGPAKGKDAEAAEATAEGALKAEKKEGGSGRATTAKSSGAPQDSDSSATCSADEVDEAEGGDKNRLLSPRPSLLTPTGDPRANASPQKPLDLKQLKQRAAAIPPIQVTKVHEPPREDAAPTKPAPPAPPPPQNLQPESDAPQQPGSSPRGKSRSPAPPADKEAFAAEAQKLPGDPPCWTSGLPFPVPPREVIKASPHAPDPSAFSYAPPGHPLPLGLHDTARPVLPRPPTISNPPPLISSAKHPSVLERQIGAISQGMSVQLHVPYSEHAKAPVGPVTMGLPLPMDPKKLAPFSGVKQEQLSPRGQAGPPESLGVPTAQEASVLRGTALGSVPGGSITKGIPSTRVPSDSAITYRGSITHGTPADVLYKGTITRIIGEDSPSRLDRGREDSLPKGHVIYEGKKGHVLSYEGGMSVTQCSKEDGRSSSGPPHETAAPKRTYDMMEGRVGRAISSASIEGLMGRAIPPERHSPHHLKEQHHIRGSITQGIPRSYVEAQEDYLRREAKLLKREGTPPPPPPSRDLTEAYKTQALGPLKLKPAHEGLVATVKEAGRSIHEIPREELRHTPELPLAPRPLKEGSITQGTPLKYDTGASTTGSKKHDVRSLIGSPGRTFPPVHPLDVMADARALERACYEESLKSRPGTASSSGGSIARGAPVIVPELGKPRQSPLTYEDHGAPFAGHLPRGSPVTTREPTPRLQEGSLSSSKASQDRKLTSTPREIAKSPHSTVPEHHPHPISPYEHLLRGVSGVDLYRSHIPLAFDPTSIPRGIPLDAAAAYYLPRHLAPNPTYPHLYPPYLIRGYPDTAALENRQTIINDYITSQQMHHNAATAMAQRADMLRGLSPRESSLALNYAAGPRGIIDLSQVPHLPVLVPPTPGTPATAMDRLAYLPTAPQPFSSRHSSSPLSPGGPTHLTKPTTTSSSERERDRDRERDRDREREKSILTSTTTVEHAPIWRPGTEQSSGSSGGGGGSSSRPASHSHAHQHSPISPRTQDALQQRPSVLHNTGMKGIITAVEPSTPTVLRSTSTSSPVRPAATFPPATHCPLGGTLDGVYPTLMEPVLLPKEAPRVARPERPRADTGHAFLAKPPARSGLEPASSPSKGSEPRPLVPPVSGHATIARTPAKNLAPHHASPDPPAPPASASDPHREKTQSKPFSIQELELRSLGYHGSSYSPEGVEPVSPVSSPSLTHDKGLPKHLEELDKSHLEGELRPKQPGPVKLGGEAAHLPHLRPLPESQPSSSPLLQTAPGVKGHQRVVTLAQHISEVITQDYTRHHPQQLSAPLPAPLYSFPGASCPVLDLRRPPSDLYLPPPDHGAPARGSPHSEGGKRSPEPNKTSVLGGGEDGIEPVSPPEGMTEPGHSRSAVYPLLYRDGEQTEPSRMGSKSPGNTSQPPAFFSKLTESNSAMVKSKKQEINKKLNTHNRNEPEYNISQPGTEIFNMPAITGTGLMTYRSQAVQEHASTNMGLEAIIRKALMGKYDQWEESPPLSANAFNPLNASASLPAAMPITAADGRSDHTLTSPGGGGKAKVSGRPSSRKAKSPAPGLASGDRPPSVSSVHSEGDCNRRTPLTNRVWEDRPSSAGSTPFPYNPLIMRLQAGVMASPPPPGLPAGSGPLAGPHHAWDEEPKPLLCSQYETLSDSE

With `O=C(NO)c1ccc(CNc2cccc3cccnc23)cc1`, the 50% inhibitory concentration (IC50) at Histone deacetylase 2 is 12.5 µM; on Histone deacetylase 5, 3.11 µM; in [2], 9.79 µM; on Histone deacetylase 4 it was 4.44 µM; in [6], more than 20 µM; in [8] it was 7.75 µM. This molecule showed a concentration for 50% growth inhibition (GI50) in the data set on U-266 [1] of 40.6 µM. The figures for the Activity in the data set on RPMI-8226, with U-266 [3] and in the data set on U-266 [4] were 41.95%, 23.3% and 7.56%, respectively. The GI50 at 48 h in data set [5] was more than 100 µM. The recovery at 2 h, 10 µM in [7] was 69%. For the same molecule, in the data set with NCI-H929, the result was Active.

On to `O=C(NO)c1ccc(CNc2cccc3ncccc23)cc1`, for which the concentration for half-maximal inhibition (IC50) at Histone deacetylase 2 is 8.61 µM; on Histone deacetylase 5, 2.25 µM; in [2], 1.26 µM; on Histone deacetylase 4, 4.82 µM; in data set [6], more than 20 µM; in data set [8] it was 5.48 µM. This molecule also registered a 50% growth inhibitory concentration (GI50) in the data set on U-266 [1] of 28.4 µM. This molecule came in with a 50% growth inhibitory concentration (GI50) at 48 h in data set [5] of more than 100 µM.

For orientation: IC50 means the concentration that gives 50% inhibition. In general, GI50 refers to the concentration giving 50% growth inhibition. Lower therefore signals more potent growth inhibition.
